Laboratory results from ChEMBL document CHEMBL1130218, “Potent anandamide analogs: the effect of changing the length and branching of the end pentyl chain” (J Med Chem, 1997).
pKi: −log10 of the molar value. Calls of active or inactive are those of the source. The rule behind the calls is not given here.

Columns and labels:
Mus musculus [1] = species: Mus musculus; assay: Hypothermia as measured from changes in rectal (RT) in mice; type: functional
In short: (§1)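 Separate group of mice; rectal temperature by thermistor probe inserted 25 mm before and 4 min after iv tail-vein injection (ethanol:emulphor:saline 1:1:18, 0.1 mL/10 g).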

Mus musculus [2] = species: Mus musculus; assay: Inhibition of spontaneous activity (SA) in mice; type: functional
In short: (§2)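 Measured in the same mice as tail-flick; iv tail-vein dosing in ethanol:emulphor:saline 1:1:18, 0.1 mL/10 g. Immediately after tail-flick (about 4 min post-injection) mice placed in individual photocell cages; beam interruptions over 16 beams counted for 10 min.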

Mus musculus [3] = species: Mus musculus; assay: Ring immobility (RI) in mice; type: functional
In short: (§3)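 Same mice as temperature test; immediately after temperature reading, mice placed on 5.5 cm ring 16 cm high and motionless time over 5 min recorded; % immobility = time/300 s × 100. iv tail-vein dosing in ethanol:emulphor:saline 1:1:18.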

Mus musculus [4] = species: Mus musculus; assay: Antinociception as measured from the tail - flick response (TF), in mice; type: functional
Cannabinoid receptor 1 [5] = target: T1, Cannabinoid receptor 1 (Mus musculus, UniProt P47746); assay: Binding affinity for Cannabinoid receptor 1 in presence of phenylmethylsulfonyl fluoride (PMSF)
T1 sequence (P47746 whole entry): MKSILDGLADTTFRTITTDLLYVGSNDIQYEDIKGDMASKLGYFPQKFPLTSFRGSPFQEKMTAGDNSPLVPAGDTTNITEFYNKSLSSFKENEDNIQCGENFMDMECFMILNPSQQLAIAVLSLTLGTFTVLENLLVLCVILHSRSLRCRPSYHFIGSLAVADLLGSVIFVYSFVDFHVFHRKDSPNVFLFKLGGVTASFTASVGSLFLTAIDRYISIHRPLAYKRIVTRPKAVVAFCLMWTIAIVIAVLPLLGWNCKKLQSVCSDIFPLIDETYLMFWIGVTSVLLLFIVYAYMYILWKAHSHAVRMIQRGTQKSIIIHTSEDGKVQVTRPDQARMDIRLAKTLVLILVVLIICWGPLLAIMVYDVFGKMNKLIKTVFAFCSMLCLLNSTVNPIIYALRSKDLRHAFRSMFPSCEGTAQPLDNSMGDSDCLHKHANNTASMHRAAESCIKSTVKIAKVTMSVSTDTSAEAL
In short: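 Radioligand binding to P2 membranes (150 µg protein) in 50 mM Tris-HCl, 1 mM EDTA, 3 mM MgCl2, 5 mg/mL BSA, with amidase inhibitor PMSF 50 µM; final ethanol ≤0.4%. 1 h at 30 °C; nonspecific binding with 1 µM CP-55,940; terminated with ice-cold buffer and rapid filtration through PEI-treated filters.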

Cannabinoid receptor 1 [6] = target: T1, Cannabinoid receptor 1; assay: Binding affinity for Cannabinoid receptor 1 in absence of phenylmethylsulfonyl fluoride (PMSF)
In short: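 Radioligand binding to P2 membranes (150 µg protein) in 50 mM Tris-HCl, 1 mM EDTA, 3 mM MgCl2, 5 mg/mL BSA; ethanolic stocks diluted, final ethanol ≤0.4%; no PMSF. 1 h at 30 °C; nonspecific binding with 1 µM CP-55,940; stopped with ice-cold buffer and rapid filtration through PEI-treated filters.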

Mus musculus [7] = species: Mus musculus; assay: Hypothermia as measured from changes in rectal (RT) in mice; Inactive; type: functional, organism-based; in short: as §1
Mus musculus [8] = species: Mus musculus; assay: Ring immobility (RI) in mice; Inactive; type: functional, organism-based; in short: as §3
Mus musculus [9] = species: Mus musculus; assay: Antinociception as measured from the tail - flick response (TF), in mice; Inactive; type: functional, organism-based
Mus musculus [10] = species: Mus musculus; assay: Inhibition of spontaneous activity (SA) in mice; Inactive; type: functional, organism-based; in short: as §2

Compound | ED50 (Mus musculus [1]) [mg/kg] | ED50 (Mus musculus [2]) [mg/kg] | ED50 (Mus musculus [3]) [mg/kg] | ED50 (Mus musculus [4]) [mg/kg] | pKi (Cannabinoid receptor 1 [5]) | pKi (Cannabinoid receptor 1 [6]) | ED50 (Mus musculus [7]) | ED50 (Mus musculus [8]) | ED50 (Mus musculus [9]) | ED50 (Mus musculus [10])
CCCCCC(C)(C)C/C=C\C/C=C\C/C=C\C/C=C\CCC(C)C(=O)NCCF (centres undefined) | 76.2 | 3.14 | 11.4 | 4.12 | 8.11 |  |  |  |  | 
CCCCCCCCC/C=C\C/C=C\C/C=C\C/C=C\CCCC(=O)NCCO |  | 7.35 | 5.13 | 14.4 | 7.60 | 7.10 | inactive |  |  | 
CCCCCCCC(C)(C)/C=C\C/C=C\C/C=C\C/C=C\CCC(C)C(=O)NCCF (centres undefined) |  | 20.3 | 33.3 | 12.8 | 7.85 |  | inactive |  |  | 
CCCCCCC(C)/C=C\C/C=C\C/C=C\C/C=C\CCC(C)C(=O)NCCF (centres undefined) | 0.08 | 1.15 | 2.22 | 1.3 | 8.32 |  |  |  |  | 
CCCCCCCC/C=C\C/C=C\C/C=C\C/C=C\CCC(C)C(=O)NCCF (centres undefined) |  | 3.52 | 6.37 | 15.3 | 8.09 |  | inactive |  |  | 
CCCCCC(C)C/C=C\C/C=C\C/C=C\C/C=C\CCCC(=O)NCCO (centres undefined) | 12.2 | 6.22 | 5.29 | 5.48 | 7.96 | 7.29 |  |  |  | 
CCCCC/C=C\C/C=C\C/C=C\C/C=C\CCC(C)C(=O)NCCF (centres undefined) | 2.73 | 4.78 | 1.6 | 6.99 | 8.24 | 7.82 |  |  |  | 
CCCCCCC(C)(C)/C=C\C/C=C\C/C=C\C/C=C\CCCC(=O)NCCO | 7.49 | 2.17 | 1.17 | 2.16 | 8.15 |  |  |  |  | 
CCCCC(C)(C)C/C=C\C/C=C\C/C=C\C/C=C\CCCC(=O)NCCO |  | 44.1 |  |  | 7.32 | 6.42 | inactive | inactive | inactive | 
CCCCCCCC/C=C\C/C=C\C/C=C\C/C=C\CCCC(=O)NCCO |  |  |  |  | 7.74 | 6.81 |  |  | inactive | inactive
CCCCCCC/C=C\C/C=C\C/C=C\C/C=C\CCCC(=O)NCCO |  | 20.4 |  |  | 7.26 | 5.75 | inactive | inactive | inactive | 
CCCCCCC(C)(C)/C=C\C/C=C\C/C=C\C/C=C\CCC(C)C(=O)NCCF (centres undefined) | 3.6 | 3.48 | 3.11 | 0.86 | 9.00 |  |  |  |  | 
CCCCCc1cc(O)c2c(c1)OC(C)(C)C1CCC(C)=C[C@@H]21 (single isomer, unassigned) [DRONABINOL] | 1.4 | 1 | 1.5 | 1.4 |  |  |  |  |  | 
CCCCC/C=C\C/C=C\C/C=C\C/C=C\CCCC(=O)NCCO [ANANDAMIDE] | 26.5 | 17.9 | 19.1 | 6.2 |  |  |  |  |  | 
CCCCCC(C)C/C=C\C/C=C\C/C=C\C/C=C\CCC(C)C(=O)NCCF (centres undefined) | 0.24 | 2.09 | 2.67 | 4.08 | 8.48 |  |  |  |  | 
CCCCCC/C=C\C/C=C\C/C=C\C/C=C\CCCC(=O)NCCO |  |  |  |  | 7.62 | 5.51 | inactive | inactive | inactive | inactive
CCCCCC(C)(C)C/C=C\C/C=C\C/C=C\C/C=C\CCCC(=O)NCCO | 9.38 | 3.36 | 5.05 | 57.3 | 7.72 | 7.41 |  |  |  | 
